Test results from paper PMC6641930 (ACS Omega, 2017).
Values joined by “and” are separate entries in the source; they are usually repeats but may differ in a detail not shown here. Identical values can stand only once. Like-named read-outs stand apart in the source and are kept apart here.

What was measured:
TTR fibrils [1] = target: T1, TTR fibrils (Homo sapiens, UniProt P02766); assay: Titration of TTR fibrils on a fixed probe concentration; format: binding
Procedure, shortened: (§1)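 Fibrils (0–20 μM, monomer basis) are titrated onto fixed probe: 1 μM, or 0.5 μM for Aβ1-42 fibrils. Buffers are pH 3.0 for TTR, insulin and lysozyme, and PBS pH 7.5 for Aβ1-42 (10 μM, 37 °C, 24 h quiescent). Samples equilibrate 30 min at room temperature. Excitation 330 nm, emission 350–700 nm. Kd comes from a one-site nonlinear fit with fixed Bmax correcting for unbound probe. SD is from two independent binding series.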

insulin fibrils [2] = target: T2, insulin fibrils (Bos taurus, UniProt P01317); assay: Titration of insulin fibrils on a fixed probe concentration; format: binding, Bovine
T2 sequence (P01317 25-54 limits assumed): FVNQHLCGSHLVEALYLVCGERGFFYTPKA
T2 sequence (P01317 85-105 limits assumed): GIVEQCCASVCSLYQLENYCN
Procedure, shortened: as §1

lysozyme fibrils [3] = target: T3, lysozyme fibrils (Gallus gallus, UniProt P00698); assay: Titration of lysozyme fibrils on a fixed probe concentration; format: binding, chicken
T3 sequence (P00698 19-147): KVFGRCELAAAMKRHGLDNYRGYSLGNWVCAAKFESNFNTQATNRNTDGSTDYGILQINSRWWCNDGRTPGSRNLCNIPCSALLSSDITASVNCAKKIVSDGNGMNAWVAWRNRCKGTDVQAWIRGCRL
Procedure, shortened: as §1

Aβ1-42 fibrils [4] = target: T4, Aβ1-42 fibrils (Homo sapiens, UniProt P05067); assay: Titration of Aβ1-42 fibrils on a fixed probe concentration; format: binding
T4 sequence (P05067 672-713): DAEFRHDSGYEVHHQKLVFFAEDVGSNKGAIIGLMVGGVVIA
Procedure, shortened: as §1

TTR fibrils [5] = target: T1, TTR fibrils; assay: Fluorescence emission of probe bound to TTR fibrils; format: binding; details: 5 μM fibrils + 1 μM probe; pH 3.0; excitation 330 nm
Procedure, shortened: (§2)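 Fibrils made from pH 3.0 (TTR: purified WT TTR in 50 mM NaAc/100 mM NaCl; bovine insulin or hen lysozyme: 200 μM in 25 mM HCl pH 1.6 at 65 °C, then dialysed into NaAc/NaCl pH 3.0). 1.0 μM probe from DMSO stock mixed with 5 μM fibrils (monomer basis) in HOAc/NaAc pH 3.0. Excitation 330 nm, emission 350–600 nm. Fold increase taken relative to free probe in buffer.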

insulin fibrils [6] = target: T2, insulin fibrils; assay: Fluorescence emission of probe bound to insulin fibrils; format: binding, Bovine; details: pH 3.0; for Int: fold increase in fluorescence intensity upon binding to insulin fibrils: 5 μM fibrils (monomer basis) + 1 μM probe, versus free probe; for λem2: emission maxima of probe bound to insulin fibrils: 5 μM fibrils + 1 μM probe, excitation 330 nm
Procedure, shortened: as §2

lysozyme fibrils [7] = target: T3, lysozyme fibrils; assay: Fluorescence emission of probe bound to lysozyme fibrils; format: binding, chicken; details: pH 3.0; for Int: fold increase in fluorescence intensity upon binding to lysozyme fibrils: 5 μM fibrils (monomer basis) + 1 μM probe, versus free probe; for λem2: emission maxima of probe bound to lysozyme fibrils: 5 μM fibrils + 1 μM probe, excitation 330 nm
Procedure, shortened: as §2

Aβ1-42 fibrils [8] = target: T4, Aβ1-42 fibrils; assay: Fluorescence emission of probe bound to Aβ1-42 fibrils; format: binding; details: PBS buffer pH 7.5; for Int: fold increase in fluorescence intensity upon binding to Aβ1-42 fibrils: 5 μM fibrils (monomer basis) + 1 μM probe, versus free probe; for λem2: emission maxima of probe bound to Aβ1-42 fibrils: 5 μM fibrils + 1 μM probe, excitation 330 nm
Procedure, shortened: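 Recombinant Aβ1-42 (extra N-terminal Met), solubilised in 6 M GuHCl and gel-filtered into PBS pH 7.5. […] Probe (1.0 μM, from DMSO stock) mixed with 5 μM fibrils or freshly dissolved monomer (monomer basis) in PBS pH 7.5. Emission spectra at 330 nm excitation, identical settings.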

native Aβ1-42 = native Aβ1-42 (Homo sapiens, UniProt P05067); assay: Fluorescence emission of probe with freshly dissolved native Aβ1-42; format: binding; details: 5 μM native Aβ1-42 + 1 μM probe; PBS buffer
Chain of native Aβ1-42 (P05067 672-713): as above
Procedure, shortened: (§3)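 Probe (1.0 μM final, from DMSO stock) is read free in buffer or with 5 μM native protein (monomer basis). Buffers are HOAc/NaAc pH 3.0 or PBS pH 7.5. Aβ1-42 is recombinant with an extra N-terminal Met, freshly gel-filtered monomer in PBS pH 7.5. Spectra are recorded at 330 nm excitation, 350–600 nm emission, with identical instrument settings.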

[9] = UV-vis absorption and fluorescence spectra in methanol; format: physicochemical; details: for λmax (em): excitation 330 nm, [probe] = 20 μM; for ε: four concentrations
Procedure, shortened: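 Absorption is read in methanol in a 1 cm quartz cuvette at room temperature, at 20 μM and at four concentrations (50–5 μM, or 10–2 μM for one probe) for ε. Fluorescence of 20 μM probe in methanol uses 330 nm excitation, 350–600 nm emission and 1 nm resolution.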

Fluorescence lifetime = format: physicochemical; details: A: degassed methanol, [probe] = 5 μM; for τ1: excitation 337 nm
Procedure, shortened: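 TCSPC decays of 5 μM probe in argon-degassed methanol, excited at 337 nm and monitored at each emission maximum at room temperature. Instrument response is determined with a fibril solution. Decays are fitted to a sum of exponentials, with fit quality judged by χ2, residual distribution and residual autocorrelation. Average lifetime is calculated from amplitudes and lifetimes. Lifetime uncertainty is within 10%.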

Aβ1-42 fibrils [10] = target: T4, Aβ1-42 fibrils; assay: Fluorescence lifetime; details: for α1 (normalized pre-exponential factor) / α2 (normalized pre-exponential factor) / τ2 / λem1 (emission wavelength of decay) / τ1: B: bound to Aβ1-42 fibrils in PBS buffer; for τavg (average fluorescence lifetime): B: bound to Aβ1-42 fibrils in PBS buffer pH 7.5, [probe] = 5 μM; for τavg (average fluorescence lifetime) / λem1 (emission wavelength of decay) / τ1: [fibrils] = 20 μM; for λem1 (emission wavelength of decay) / τ1: [probe] = 5 μM
Procedure, shortened: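 Time-correlated single photon counting on 5 μM probe with 20 μM Aβ1-42 fibrils (monomer basis) in PBS pH 7.5 at 25 °C, not degassed. Excitation 337 nm; decay recorded at the bound-probe emission maximum. Instrument response is measured with fibril solution. Multi-exponential fits are judged by χ2 and residuals. Uncertainty is within 10%.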

TTR fibrils [11] = target: T1, TTR fibrils; details: two separate binding events, cited from earlier work
native TTR = native TTR (Homo sapiens, UniProt P02766); assay: Fluorescence emission of probe with native TTR; format: binding; details: 5 μM native TTR + 1 μM probe
Procedure, shortened: as §3

insulin fibrils [12] = target: T2, insulin fibrils; details: read-out: Kd of ThT binding to insulin fibrils; one binding site; cited from earlier work
lysozyme fibrils [13] = target: T3, lysozyme fibrils; details: two binding sites, cited from earlier work
[14] = cited from earlier work

Compound	Kd (TTR fibrils [1])	Kd (insulin fibrils [2])	Kd (lysozyme fibrils [3])	Kd (Aβ1-42 fibrils [4])	λem2: emission maxima of probe bound to TTR fibrils (TTR fibrils [5])	Int: fold increase in fluorescence intensity upon binding to insulin fibrils (insulin fibrils [6])	λem2: emission maxima of probe bound to insulin fibrils (insulin fibrils [6])	Int: fold increase in fluorescence intensity upon binding to lysozyme fibrils (lysozyme fibrils [7])	λem2: emission maxima of probe bound to lysozyme fibrils (lysozyme fibrils [7])	Int: fold increase in fluorescence intensity upon binding to Aβ1-42 fibrils (Aβ1-42 fibrils [8])	fluorescence / binding with freshly prepared native Aβ1-42 (native Aβ1-42)	Stokes shift [9]	λmax (abs) [9]	λmax (em) [9]	ε [9]	α1 (normalized pre-exponential factor) (Fluorescence lifetime)	λem1 (emission wavelength of decay) (Fluorescence lifetime)	τavg (average fluorescence lifetime) (Fluorescence lifetime)	τ1 (Fluorescence lifetime)	α1 (normalized pre-exponential factor) (Aβ1-42 fibrils [10])	further results
Oc1ccc(/C=C/c2ccccc2)cc1O [Compound 2, (E)-4-Styrylbenzene-1,2-diol]	15.1 ± 0.9 µM	8 ± 1.6 µM	7 ± 1.6 µM	4.3 ± 0.2 µM	395 nm	7.5 fold	382 nm	3.8 fold	382 nm	2.6 fold	Neither 2, 4, or 5 fluoresced appreciably	61 nm	325 nm	386 nm	25 038 L·M^–1 cm^–1	1	395 nm	<0.05 ns	< 0.05 ns	0.86	λem2: emission maxima of probe bound to Aβ1-42 fibrils (Aβ1-42 fibrils [8]): 384 nm; α2 (normalized pre-exponential factor) (Aβ1-42 fibrils [10]): 0.14; τ2 (Aβ1-42 fibrils [10]): 2.31 ns; τavg (average fluorescence lifetime) (Aβ1-42 fibrils [10]): 1.3 ns and 1.33 ns; λem1 (emission wavelength of decay) (Aβ1-42 fibrils [10]): 410 nm; τ1 (Aβ1-42 fibrils [10]): 0.28 ns
Oc1ccc(/C=C/c2ccc3ccccc3c2)cc1O [Compound 3, (E)-4-(2-(naphthalen-2-yl)vinyl)benzene-1,2-diol]	12.3 ± 1 µM	4.5 ± 0.4 µM	2.9 ± 0.2 µM	2.2 ± 0.4 µM	395 nm	13.7 fold	410 nm	13.1 fold	410 nm	6.9 fold	showed some binding	86 nm	334 nm	420 nm	30 170 L·M^–1 cm^–1	1	415 nm	0.52 ns	0.52 ns	0.54	λem2: emission maxima of probe bound to Aβ1-42 fibrils (Aβ1-42 fibrils [8]): 408 nm; α2 (normalized pre-exponential factor) (Aβ1-42 fibrils [10]): 0.46; τ2 (Aβ1-42 fibrils [10]): 1.65 ns; τavg (average fluorescence lifetime) (Aβ1-42 fibrils [10]): 1.5 ns and 1.45 ns; λem1 (emission wavelength of decay) (Aβ1-42 fibrils [10]): 420 nm; τ1 (Aβ1-42 fibrils [10]): 0.23 ns; Kd (TTR fibrils [11]; read-out: Kd1, TTR fibrils (high-affinity binding site)): 0.07 µM; Kd (TTR fibrils [11]; read-out: Kd2, TTR fibrils): > 10 µM
Oc1ccc(/C=C/c2ccc3cc4ccccc4cc3c2)cc1O [Compound 4, (E)-4-(2-(anthracen-2-yl)vinyl)benzene-1,2-diol]	7.4 ± 0.5 µM	3.7 ± 0.6 µM	2.8 ± 0.4 µM	1.6 ± 0.1 µM	451 nm and 475 nm	91.4 fold	451 nm and 471 nm	37.5 fold	451 nm	10.3 fold	Neither 2, 4, or 5 fluoresced appreciably	148 nm	335 nm	483 nm	27 070 L·M^–1 cm^–1	1	475 nm	4.23 ns	4.23 ns	0.38	emission peaks of probe bound to native TTR (native TTR; excitation 330 nm): 449 nm and 476 nm; fluorescence intensity increase upon binding to native TTR (native TTR; versus probe in buffer): about 6.1 fold; α2 (normalized pre-exponential factor) (Aβ1-42 fibrils [10]): 0.62; τ2 (Aβ1-42 fibrils [10]): 6.06 ns; τavg (average fluorescence lifetime) (Aβ1-42 fibrils [10]): 5.7 ns and 5.73 ns; λem1 (emission wavelength of decay) (Aβ1-42 fibrils [10]): 460 nm; τ1 (Aβ1-42 fibrils [10]): 0.64 ns
Cc1ccc2c(c1)sc(-c1ccc(N(C)C)cc1)[n+]2C [ThT, thioflavin T]	–	–	–	–	–	–	–	–	–	–	–	–	–	–	–	–	–	–	–	–	Kd (insulin fibrils [12]): 10.4 µM; Kd (lysozyme fibrils [13]; read-out: Kd1 of ThT binding to lysozyme fibrils): 0.13 µM; Kd (lysozyme fibrils [13]; read-out: Kd2 of ThT binding to lysozyme fibrils): 17.9 µM; average fluorescence lifetime t1/2 [14]: < 1 ns
